Sampled rows, rich in hits. Any-hit rate of the full collection: about 1.5%.
PG9 binder: small molecules binding HIV-1 gp120 antibody PG9; TR-FRET gp120-PG9 antibody binding; AID 624416; 360,000 tested, 0.43% active; inhibition, % at 6.7 µM; in the data active = inhibition above about 8.5%
NR2E3 ag-1: agonists of human NR2E3 nuclear receptor. CHO-S Gal4-NCOR/VP16-NR2E3 two-hybrid, luciferase. inhibition of corepressor binding, % at 3.98 µM. 360,000 tested, 0.35% active;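 active = inhibition above the mean of all tested compounds plus 3 SD, cut at about 70% in these data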;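 also: 0% = DMSO with NR2E3 transfected cells and 100% = cells lacking NR2E3 construct; higher means lower luciferase signal from less NR2E3 corepressor binding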
NR2E3 ag-2: agonists of human nuclear receptor NR2E3. inhibition of corepressor binding, % at 4.78 µM. 320,000 tested, 0.12% active. Q9Y5X4. GST-NR2E3/biotin-RetCOR TR-FRET, 1536-well;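 active = percent inhibition above the cutoff of mean plus 3 SD of all tested compounds, set per screening campaign, cut at about 20% in these data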;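 also: 0% = DMSO wells and 100% = biotin wells as full block of FRET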
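System: GST-tagged NR2E3 plus biotinylated RetCOR corepressor; Amount: 1.35 nM GST-tagged NR2E3 final; Dosing: single nominal compound dose of 4.8 µM; Schedule: 5 h incubation at 4 °C; Technique: TR-FRET with europium anti-GST and streptavidin-D2, 340 nm excitation; Controls: biotin wells as high control, 0.6% DMSO wells as low control.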
NR1D1 modulator: modulators of human Rev-erb alpha DNA binding; AID 1259318; 370,000 tested, 0.79% active; Rev-erbα–FITC-DNA binding, fluorescence polarization, 90 min; activity, % at 10 µM; P20393;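 active = activity above about 14%, limit read from the data; passing the limit was not always enough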;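 also: 0% = DMSO wells with 35 nM protein and 100% = DMSO wells with 750 nM protein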
NR2E3 agonist cf: confirmation of human NR2E3 nuclear receptor agonists; cell-free NR2E3 corepressor release, TR-FRET, 5 h; activation (reported as inhibition), % at 3.98 µM; shares compounds with NR2E3 ag-2; AID 2379; 360 tested, 39% active; in the data active = activation above about 20%
PPARg-NCOR2 ag: releases PPARgamma from NCOR2 in NR2E3 counter-screen; shares compounds with NR2E3 ag-2; TR-FRET PPARg-NCOR2 coregulator interaction, biochemical; inhibition, % at 3.98 µM; 360 tested, 45% active; AID 504787; in the data active = inhibition above about 20%;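 also: 0% = DMSO vehicle and 100% = wells without protein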
An asterisk follows results filed as active; . = not tested or not shown.

SMILES	PG9 binder	NR2E3 ag-1	NR2E3 ag-2	NR1D1 modulator	NR2E3 agonist cf	PPARg-NCOR2 ag
CC1CC(OC(=O)c2ccccc2)CC(C)(C)N1 (stereo not given)	.	.	.	-1	.	.
N#Cc1cc2c(nc1SCC(=O)Nc1nccs1)CCCCC2	37*	-131	15	23	.	.
COc1cc(OC)c(NC(=O)c2sc3ncn(CC(=O)N4CCN(c5ccccn5)CC4)c(=O)c3c2C)cc1Cl	9	5	-2	22	.	.
Cc1ccc(-c2c3c(nc4sc(C(N)=O)c(N)c24)CCCC3)o1	3	15	26*	8	-10	2
C=CCNC(=O)CSc1nc2sccc2c(=O)n1-c1ccccc1	-1	9	23*	7	-5	-6
O=C(Cn1c2ccccc2c(=O)c2ccccc21)Nc1ccccc1F	6	-20	-10	1	.	.
CN1C2=NC(c3ccccc3)CC(=O)N2/C(=C\c2ccccc2)C1c1ccccc1C(F)(F)F (stereo not given)	.	.	.	2	.	.
CCOc1ccc(-n2nc3c(=O)[nH]nc(C)c3c2C)cc1	1	0	0	1	.	.
Nn1c(SCC(=O)Nc2nccs2)nnc1-c1cc(-c2ccc(Cl)cc2)n[nH]1	.	.	.	4	.	.
Cc1ccc2nc(NC(=O)CSc3ncnc4c3oc3ccccc34)sc2c1	-6	0	.	9	.	.
Cc1cc(C)n(-c2nc(NC(C)(C)C)nc(NC(C)(C)C)n2)n1	0	105*	-1	0	.	.
Cc1csc2c(N3CCN(C(=O)NC(C)(C)C)CC3)ncnc12	0	8	0	7	.	.
O=S(=O)(NCc1cccs1)c1cccc(S(=O)(=O)N2CCCCC2)c1	2	-11	34*	4	-6	-6
CCc1cc2c(=O)n(-c3ccccc3)c(=S)[nH]c2s1	2	-5	23*	-3	1	-2
CCCCCSc1nncc(=O)[nH]1	-2	-17	1	4	.	.
CC/C=C\C/C=C\C/C=C\C/C=C\C/C=C\CCCC(=O)OCC	.	.	.	-8	.	.
Cc1ccc(S(=O)(=O)N2CCN(C(=O)COC(=O)c3oc4ccccc4c3C)CC2)cc1	0	4	0	2	.	.
O=C1C=C(N2CCOCC2)c2ccccc2C1=O	-10	17	33*	-4	38*	65*
Fc1ccc(NCc2nnc(SCc3nnc(-c4ccccc4)o3)n2CC2CCCO2)cc1 (stereo not given)	1	-5	36*	2	-18	4
C[C@H]1[C@@H](OC(=O)NCc2cccc(C(F)(F)F)c2)CC[C@@]23CCCN2C(=O)CCC[C@@H]13	.	.	.	4	.	.
CCCCc1ccc(C2C(C#N)=C(N)SC(N)=C2C#N)s1	.	.	42*	.	-1	-2
O=c1cc(OCc2ccccc2)cc[nH]1	1	12	50*	-5	40*	15
CCOc1ccc(S(=O)(=O)Nc2cnc3ccccc3c2)cc1	3	99*	0	-9	.	.
Cn1c(N)c(C(=O)CSc2nnc(C3CC3)n2-c2ccccc2)c(=O)[nH]c1=O	-1	-16	.	-12	.	.
CCC1(C)Cc2c(sc3nc(SC)[nH]c(=S)c23)CO1 (stereo not given)	.	.	22*	.	-5	48*
SMILES	PG9 binder	NR2E3 ag-1	NR2E3 ag-2	NR1D1 modulator	NR2E3 agonist cf	PPARg-NCOR2 ag
Cc1cc(C)n(-c2nc(NC(C)C)nc(NC(C)C)n2)n1	-2	81*	2	-6	.	.
CN(C)S(=O)(=O)c1cccc(C(=O)N/N=C\c2ccnc3ccccc23)c1	.	.	.	1	.	.
CCCCn1c(NC(=O)c2ccccc2Cl)c(C#N)c2nc3ccccc3nc21	6	96*	19	.	.	.
CCc1nnc(NC(=O)c2sc3nc4cc(C)ccc4cc3c2N)s1	-10	-35	37*	-2	-9	-5
Nc1ccc(N2CCCCC2)c2nonc12	-2	-43	43*	0	-16	-14
C[C@]12CCC3c4ccc(O)cc4CCC3C1CC[C@@H]2OC(=O)CCC1CCCC1 (stereo not given in full)	.	.	.	4	.	.
Cc1ccc2c(c1)-c1c(cnn1CC(=O)NCCc1ccc(O)cc1)CO2	.	.	.	-10	.	.
Cc1cc(=O)n(C2CCS(=O)(=O)C2)[nH]1 (stereo not given)	-3	-10	33*	-5	-5	-4
Cc1ccc(S(=O)(=O)NCC(=O)OCC(=O)c2ccc(Br)s2)cc1	0	-14	22*	-1	3	10
COc1ccc(C(=O)Cn2cnc3ccccc3c2=O)cc1OC	1	-23	3	-3	.	.
CCOC(=O)c1c(C2CC2)csc1NC(=O)COC(=O)c1ccc[n+]([O-])c1	-1	-8	3	-1	.	.
O=C(Nc1nnc(Cc2ccccc2)s1)c1cccs1	2	-30	27*	14	-2	4
C#CCNC(=O)C[C@@H]1C(=O)N(CC=C)/C2=C/CCCCC[C@]21C(=O)OCC	.	.	.	2	.	.
CN(C(=O)c1ccc(NC(=O)Cc2ccc(NC(=O)C3CCN(C(=O)c4ccccc4)CC3)cc2)cc1)C1CC1	0	-24	21*	-3	1	-4
Nc1c(C(=O)NCCc2ccccc2)sc2nc(N3CCOCC3)c3c(c12)CCCC3	7	0	27*	-4	3	3
CC[C@H](C)C1OC(=O)[C@@H](C)[C@@H](CC)NC(=O)[C@H](C)N(C)C(=O)C(C)(C)C(=O)C(C)NC(=O)[C@H](Cc2ccc(OC)cc2)N(C)C(=O)[C@H](C(C)C)N(C)C(=O)CNC(=O)[C@H](CC(C)C)N(C)C(=O)CNC1=O (stereo not given in full)	.	81*	.	.	.	.
COc1cccc(CNC(=O)C(C)n2ccc3cc(S(=O)(=O)N4CCCCCC4)ccc32)c1 (stereo not given)	0	-17	0	-3	.	.
COc1ccc(OCc2nc3c4cc(OC)c(OC)cc4nc(=S)n3[nH]2)cc1	0	18	21*	2	6	11
CCc1c(C(=O)Nc2ccccc2)c(C)[nH]c(=S)c1C#N	0	-4	30*	-4	2	-3
Cc1ccccc1NC(=O)c1sc2nc(N3CCOCC3)c3c(c2c1N)CCCC3	5	-89	23*	3	-10	3
CCOC(=O)c1csc(NC(=O)C2CCCN(S(=O)(=O)c3ccccc3)C2)n1 (stereo not given)	.	.	.	-2	.	.
Cc1ccccc1CS(=O)(=O)Cc1ccc(C(=O)Nc2c(C)cccc2C)o1	.	.	.	-4	.	.

Assay outcomes deposited in PubChem by several laboratories.
